In ChEMBL document CHEMBL1131066, “2-Substituted aminopyrido[2,3-d]pyrimidin-7(8H)-ones. structure-activity relationships against selected tyrosine kinases and in vitro and in vivo anticancer activity” (J Med Chem, 1998) one finds IC50 data, which are given here for one molecule.

pIC50: −log10 of the molar value.

The test system of assay [1] is C6. As to the kind of experiment: C6 cell growth in soft agar with discontinued treatment. The format is functional, cell-based, Rattus norvegicus. The note with it: Rattus norvegicus, C6. Summed up:
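C6 rat glioma cells given 3-day exposure to a concentration series, then washed free of inhibitor and plated in drug-free soft agar; colonies stained and counted after two weeks. IC50; mean of two experiments, each in duplicate.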

The test system of assay [2] is NIH3T3. Description: Growth of NIH3T3 cell colonies in soft agar with continuous treatment. The format is functional, cell-based. The note with it: Mus musculus. Summed up:
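Soft agar cloning used PDGF-B-transfected NIH3T3 (NIH3T3/PDGF) cells. Cells were exposed 3 days to a concentration series, then plated in soft agar with the matching compound concentration kept present. Colonies were stained and counted after two weeks. IC50; mean of two experiments, each in duplicate.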

The target in assay [3] is Proto-oncogene tyrosine-protein kinase Src (Gallus gallus, UniProt P00523). As to the kind of experiment: Inhibition of avian c-Src tyrosine kinase.
Assay [4] has as its system C6. As to the kind of experiment: C6 cell growth in soft agar with continuous treatment. It counts as functional, cell-based, Rattus norvegicus. The note with it: Rattus norvegicus, C6. Summed up: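 C6 rat glioma cells (F10 Ham's with 15% horse serum, 2.5% fetal calf serum) exposed 3 days to a concentration series, then plated in soft agar with compound still present at the same concentration; colonies stained and counted after two weeks. IC50; mean of two experiments, each in duplicate.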

The subject of assay [5] is NIH3T3. Description: Inhibition of NIH3T3 proliferation by sulforhodamine B assay. The note with it: Mus musculus, NIH3T3. It counts as functional, cell-based, Mus musculus.
For assay [6], the target named is Platelet-derived growth factor receptor beta (Mus musculus, UniProt P05622). Description: Inhibitory concentration was evaluated against Platelet-derived growth factor receptor beta (PDGFr) tyrosine kinase.
Chain of Platelet-derived growth factor receptor beta (P05622 whole entry): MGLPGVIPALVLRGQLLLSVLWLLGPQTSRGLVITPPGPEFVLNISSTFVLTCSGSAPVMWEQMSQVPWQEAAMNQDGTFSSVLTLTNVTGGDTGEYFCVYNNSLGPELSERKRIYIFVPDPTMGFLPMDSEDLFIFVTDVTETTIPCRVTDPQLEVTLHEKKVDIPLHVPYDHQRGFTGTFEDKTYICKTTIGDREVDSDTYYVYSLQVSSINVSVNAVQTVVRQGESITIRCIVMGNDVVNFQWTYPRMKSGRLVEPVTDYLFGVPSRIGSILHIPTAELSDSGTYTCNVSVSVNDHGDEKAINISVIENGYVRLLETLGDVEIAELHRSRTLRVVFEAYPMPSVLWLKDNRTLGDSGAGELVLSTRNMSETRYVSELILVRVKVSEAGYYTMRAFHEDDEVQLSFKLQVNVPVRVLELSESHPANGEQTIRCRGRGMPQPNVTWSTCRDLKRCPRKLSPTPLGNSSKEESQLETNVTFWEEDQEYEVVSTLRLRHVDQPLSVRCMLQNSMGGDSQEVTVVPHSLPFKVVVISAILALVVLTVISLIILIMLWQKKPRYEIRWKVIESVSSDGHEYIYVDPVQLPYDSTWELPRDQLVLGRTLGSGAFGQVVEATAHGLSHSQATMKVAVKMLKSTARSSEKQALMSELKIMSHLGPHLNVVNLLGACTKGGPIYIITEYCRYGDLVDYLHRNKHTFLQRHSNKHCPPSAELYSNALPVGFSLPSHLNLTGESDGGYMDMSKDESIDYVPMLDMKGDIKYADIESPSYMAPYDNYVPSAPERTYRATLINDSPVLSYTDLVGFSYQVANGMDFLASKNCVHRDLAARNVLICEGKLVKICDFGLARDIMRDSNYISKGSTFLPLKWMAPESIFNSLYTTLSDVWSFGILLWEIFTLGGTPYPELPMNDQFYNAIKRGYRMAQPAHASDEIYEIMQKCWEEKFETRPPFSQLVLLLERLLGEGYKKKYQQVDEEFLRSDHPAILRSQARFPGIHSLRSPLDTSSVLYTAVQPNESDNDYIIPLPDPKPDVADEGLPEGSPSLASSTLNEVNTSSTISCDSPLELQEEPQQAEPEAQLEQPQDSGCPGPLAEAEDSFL
In assay [7] the test system is NIH3T3. As to the kind of experiment: Growth of NIH3T3 cell colonies in soft agar with discontinued treatment. It counts as functional, cell-based. The note with it: Mus musculus. The procedure, abridged: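 PDGF-B-transfected NIH3T3 (NIH3T3/PDGF) cells exposed 3 days to a concentration series, washed free of inhibitor, plated in drug-free soft agar; colonies stained and counted after two weeks. IC50; mean of two experiments, each in duplicate.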

Assay [8] deals with C6. Description: Inhibition of C6 cell proliferation in sulforhodamine B assay. It counts as functional, cell-based, Rattus norvegicus. The note with it: Rattus norvegicus, C6. The procedure, abridged:
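C6 rat glioma cells (F10 Ham's, 15% horse serum, 2.5% fetal calf serum) seeded and allowed 24 h to attach, then given serial 2-fold compound dilutions; 4 d at 37 °C, 5% CO2; growth read by sulforhodamine B staining. IC50; mean of two experiments, each in triplicate.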
(In SRB staining, fixed cells bind dye roughly in proportion to their protein.)

In assay [9] the target is Epidermal growth factor receptor (Homo sapiens, UniProt P00533). As to the kind of experiment: Inhibitory concentration was evaluated against epidermal growth factor receptor (EGFr) tyrosine kinase.
Chain of Epidermal growth factor receptor (P00533 whole entry): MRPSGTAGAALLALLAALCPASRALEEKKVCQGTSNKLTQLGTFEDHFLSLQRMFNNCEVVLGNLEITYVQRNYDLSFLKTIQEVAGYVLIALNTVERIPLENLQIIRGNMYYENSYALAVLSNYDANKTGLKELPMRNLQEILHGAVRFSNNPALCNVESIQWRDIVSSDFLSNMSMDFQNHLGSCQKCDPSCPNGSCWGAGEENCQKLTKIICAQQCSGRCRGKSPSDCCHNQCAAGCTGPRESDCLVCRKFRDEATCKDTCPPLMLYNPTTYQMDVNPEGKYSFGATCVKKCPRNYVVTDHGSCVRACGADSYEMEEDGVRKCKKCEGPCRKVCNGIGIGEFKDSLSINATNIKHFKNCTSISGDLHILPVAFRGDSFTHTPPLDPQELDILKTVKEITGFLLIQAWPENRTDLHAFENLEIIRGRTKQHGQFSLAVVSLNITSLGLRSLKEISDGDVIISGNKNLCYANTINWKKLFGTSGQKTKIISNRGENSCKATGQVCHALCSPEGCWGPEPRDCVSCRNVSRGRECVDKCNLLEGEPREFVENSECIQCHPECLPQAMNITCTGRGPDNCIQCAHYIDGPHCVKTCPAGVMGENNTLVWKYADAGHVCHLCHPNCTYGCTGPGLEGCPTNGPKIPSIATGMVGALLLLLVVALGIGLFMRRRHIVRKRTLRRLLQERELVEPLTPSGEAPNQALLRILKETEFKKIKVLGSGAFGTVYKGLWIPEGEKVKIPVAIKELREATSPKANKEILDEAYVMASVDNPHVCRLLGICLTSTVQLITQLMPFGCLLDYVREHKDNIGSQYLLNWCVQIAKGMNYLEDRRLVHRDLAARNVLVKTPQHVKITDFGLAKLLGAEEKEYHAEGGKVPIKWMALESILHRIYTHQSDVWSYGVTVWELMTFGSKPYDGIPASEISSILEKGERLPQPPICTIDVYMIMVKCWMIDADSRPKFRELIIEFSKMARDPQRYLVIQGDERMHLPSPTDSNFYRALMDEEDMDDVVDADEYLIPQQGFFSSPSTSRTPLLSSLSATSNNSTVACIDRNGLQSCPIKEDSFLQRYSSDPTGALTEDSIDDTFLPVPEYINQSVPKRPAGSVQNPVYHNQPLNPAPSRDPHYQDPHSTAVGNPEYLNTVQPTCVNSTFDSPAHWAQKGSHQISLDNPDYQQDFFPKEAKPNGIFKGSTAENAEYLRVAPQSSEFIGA
Assay [10] concerns the target Fibroblast growth factor receptor 1 (Homo sapiens, UniProt P11362). Description: Inhibitory concentration evaluated against fibroblast growth factor receptor 1.
Assay [11] addresses Platelet-derived growth factor receptor (PDGFr) (Rattus norvegicus, UniProt P20786+Q05030). Description: Inhibition of PDGF-induced autophosphorylation of PDGF-R in C6 cells.

Chain of Fibroblast growth factor receptor 1 (P11362 whole entry): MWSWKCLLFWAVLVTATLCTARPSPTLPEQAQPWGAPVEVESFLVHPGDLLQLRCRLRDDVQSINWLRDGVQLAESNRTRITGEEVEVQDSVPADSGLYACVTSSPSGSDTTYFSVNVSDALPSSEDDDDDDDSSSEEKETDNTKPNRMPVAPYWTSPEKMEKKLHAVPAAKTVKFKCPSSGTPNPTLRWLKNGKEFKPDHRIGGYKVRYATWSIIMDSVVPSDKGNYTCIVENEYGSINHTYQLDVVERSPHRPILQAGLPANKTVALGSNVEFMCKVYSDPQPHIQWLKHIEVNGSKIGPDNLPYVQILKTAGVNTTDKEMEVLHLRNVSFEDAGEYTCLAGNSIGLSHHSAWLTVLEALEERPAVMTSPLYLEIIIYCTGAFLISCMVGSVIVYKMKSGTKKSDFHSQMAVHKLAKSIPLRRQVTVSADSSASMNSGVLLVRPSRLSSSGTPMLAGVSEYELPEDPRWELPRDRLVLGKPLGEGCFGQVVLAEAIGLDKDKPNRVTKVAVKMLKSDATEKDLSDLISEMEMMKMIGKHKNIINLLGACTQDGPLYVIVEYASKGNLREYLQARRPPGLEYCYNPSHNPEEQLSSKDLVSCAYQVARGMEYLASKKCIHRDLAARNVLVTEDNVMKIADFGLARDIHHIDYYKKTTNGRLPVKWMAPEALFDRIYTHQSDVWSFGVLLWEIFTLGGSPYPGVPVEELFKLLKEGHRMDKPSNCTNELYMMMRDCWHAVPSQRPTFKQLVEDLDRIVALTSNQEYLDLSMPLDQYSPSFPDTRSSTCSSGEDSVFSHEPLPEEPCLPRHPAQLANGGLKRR

With `Cn1c(=O)c(-c2c(Cl)cccc2Cl)cc2cnc(Nc3ccncc3)nc21`, the pIC50 in the assay with C6 [1] was 5.16; in the assay on NIH3T3 [2], 6.51; in [3], 8.00; with C6 [4], 6.40; with NIH3T3 [5], 6.98; in assay [6] it was 7.00. In addition, the pIC50 is 6.46 in the assay with NIH3T3 [7], 5.96 in the assay on C6 [8], 6.04 in assay [9] and 6.72 in [10]. The IC50 in assay [11] turned out to be 680 nM.

What is called pIC50 is the IC50 on a negative log10 scale, so that one unit is a factor of ten. A high value points to a low IC50. What is called IC50 is the point on the concentration scale where inhibition reaches its midpoint. A low value points to greater potency in that assay.
